# The EternaBench riboswitch data
# Legend:
# MS2 coat protein [1] = assay: apparent Kd, MS2 coat protein; higher = weaker binding; RNA-MaP array; theophylline 2 mM where present
# Outline: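 The apparent Kd comes from binding curves fitted cluster by cluster, filtered, and summarised as a median. Those curves followed SNAP-549-labelled MS2 coat protein from 0.7 or 1.5 nM, doubling to 3 µM, on Illumina sequencing-chip clusters where stalled E. coli RNA polymerase had transcribed the designs, without and then with constant ligand. The buffer was 100 mM Tris-HCl pH 7.5, 80 mM KCl, 4 mM MgCl2, BSA, DTT, yeast tRNA and Tween-20, and green signal was normalised to red-channel RNA signal and control-cluster median Fmax.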
# MS2 coat protein [2] = assay: apparent Kd, MS2 coat protein; higher = weaker binding; RNA-MaP array
# Outline: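 Designed RNAs were transcribed on an Illumina sequencing chip from sequenced DNA templates. They were incubated at room temperature with fluorescently labeled MS2 coat protein at 1.5 nM to 3 μM, for 0.8–1.5 h at the lowest to 10–20 min at the highest concentrations, in Tris-HCl pH 7.5 buffer with KCl, MgCl2, BSA, DTT, tRNA and Tween20, with or without input ligand. Apparent Kd is the median of per-cluster binding-curve fits. Designs measured on fewer than 10 clusters were excluded.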
# [3] = designed as: ON switch for theophylline, no ligand
# [4] = ligand present: theophylline, designed as: ON switch for theophylline
# [5] = designed as: OFF switch for theophylline, no ligand
# [6] = ligand present: theophylline, designed as: OFF switch for theophylline
# [7] = ligand present: flavin mononucleotide, designed as: OFF switch for flavin mononucleotide
# [8] = designed as: ON switch for tryptophan, no ligand
# [9] = ligand present: tryptophan, designed as: ON switch for tryptophan
# [10] = designed as: ON switch for flavin mononucleotide, no ligand
# [11] = ligand present: flavin mononucleotide, designed as: ON switch for flavin mononucleotide
# [12] = designed as: OFF switch for flavin mononucleotide, no ligand
sequence,measurement,setting,value
GCACGACAUGAGGAUCACCCAUGUGCAGAUACCAGUAAUGUAUAUUACCCUUGGCAGCUGAGUAGAUCUGGAGGGCUAUAGGUAA,apparent Kd,MS2 coat protein [1]; [3],13.8 nM
same,apparent Kd,MS2 coat protein [1]; [4],20.8 nM
UCUUACUAUAGUGAUACCAGACGUACAUGAGGAUCACCCAUGUUACAUUCUUGGUUAAAAGUCCCUUGGCAGCACGAUUUGUUCG,apparent Kd,MS2 coat protein [1]; [5],9.28 nM
same,apparent Kd,MS2 coat protein [1]; [6],9.5 nM
GGUGAUCCGUAUCACCGGAUCACCGGUGAUACCAGCAUCGAAAGAUGCCCUUGGCAGCACCAACAUGAGGAUCACCCAUGUAAUA,apparent Kd,MS2 coat protein [1]; [3],165 nM
same,apparent Kd,MS2 coat protein [1]; [4],26.4 nM
ACGAACGAUAGUGAUACCAGACGUACAUGAGGAUCACCCAUGUUAUACACAUGGUUUAUUGUCCCUUGGCAGCACGUUAAGUUCG,apparent Kd,MS2 coat protein [1]; [5],274 nM
same,apparent Kd,MS2 coat protein [1]; [6],295 nM
CUCCGAGGCUAUACUAUACGCCUUUGUGAUACCAGAAUAAAUAUAUUCCCUUGGCAGCAUCACAUGAGGAUCACCCAUGUGCCAU,apparent Kd,MS2 coat protein [1]; [3],11.7 nM
same,apparent Kd,MS2 coat protein [1]; [4],18 nM
ACAUGAGGAUCACCCAUGUUCCUCAUUGAUACCAGUGAAUUUAGACGCCCUUGGCAGCGAGUUUUUUUAUAAGAAGUUUUUUUUU,apparent Kd,MS2 coat protein [1]; [5],660 nM
same,apparent Kd,MS2 coat protein [1]; [6],1310 nM
UUUCUCAAUGUCAGGAUAUAGAUUUGACAUCCUCACUAGAAGGGACAUGAGGAUCACCCAUGUGUCAAUGCGGC,apparent Kd,MS2 coat protein [2]; [7],17.6 nM
ACGCACAUGAGGAUCACCCAUGUGAACCUACGAGGACCGGUACGGCCGCCACUCGCUGUUCCUACCGGCUUAAUUGUCACUGGGU,apparent Kd,MS2 coat protein [2]; [8],36.5 nM
same,apparent Kd,MS2 coat protein [2]; [9],35 nM
ACAAGAGUAAAACAUACAUGAGGAUCACCCAUGUUAUCAACAAAGGAUAUCGUUGUGGUAGGGAACGAGAAGGUUGCAAAAUCA,apparent Kd,MS2 coat protein [2]; [10],15.4 nM
same,apparent Kd,MS2 coat protein [2]; [11],11.7 nM
CAACGACAUGAGGAUCACCCAUGUGAGGAUAUCUACUUGAUCAGGUAACUGCUUCCGAAGAGAAGGCACGGUGA,apparent Kd,MS2 coat protein [2]; [12],20.4 nM
same,apparent Kd,MS2 coat protein [2]; [7],19.5 nM
CUCGCAAAUGGAGGAUAUGCCGAGAUCCCUAUCCUCAGGACCUCCACAUGAGGAUCACCCAUGUUGCAGAAGGCCAGUGUGAAG,apparent Kd,MS2 coat protein [2]; [12],14.4 nM
same,apparent Kd,MS2 coat protein [2]; [7],12.2 nM
UUCGACAGCGUGAGGAUAUCUACAUCGGGUAGGUGAGAGAAGGCACAUGAGGAUCACCCAUGUUCUGAAGAGCA,apparent Kd,MS2 coat protein [2]; [12],16 nM
same,apparent Kd,MS2 coat protein [2]; [7],19.9 nM
GGAAUCUUUCGAGGAUAUGUCCCACAAUAGUGCCUACCGGGUAACAUGAGGAUCACCCAUGUGAGACAGAAGGCGAGGUUUGGC,apparent Kd,MS2 coat protein [2]; [12],9.86 nM
same,apparent Kd,MS2 coat protein [2]; [7],38 nM
CGUCCCUAGCAGAAGGUUCUUUGGGCUGCAGUGAAAGGAUAUGCCAGCACAUGAGGAUCACCCAUGUCUGUCGGAUGCACCAGA,apparent Kd,MS2 coat protein [2]; [10],63.9 nM
same,apparent Kd,MS2 coat protein [2]; [11],47 nM
UCCUACAAAGUCAGGAUAUUCGCACAGUCACGAGGGAAGAAGGGACAUGAGGAUCACCCAUGUAUUUACGCGUA,apparent Kd,MS2 coat protein [2]; [12],20.4 nM
same,apparent Kd,MS2 coat protein [2]; [7],27.2 nM
CAUAGCAAAAGUGAUACCAGAGUUCGAGGGAACAUGAGGAUCACCCAUGUGCUUGUACAACUCCCUUGGCAGCACAGAGCAAUUA,apparent Kd,MS2 coat protein [2]; [3],23.1 nM
same,apparent Kd,MS2 coat protein [2]; [4],10.3 nM
CCUCGUCCGUACAUGAGGAUCACCCAUGUGAGCCCUAAACCCAGAAGGCAAUGAAUACCUAUUCUUGAGGAUAUGGAUCACCGU,apparent Kd,MS2 coat protein [2]; [12],279 nM
same,apparent Kd,MS2 coat protein [2]; [7],185 nM
CACAUGAGGAUCACCCAUGUUCGUUCACUUCAUGUAAUGAUUAGAAGGUCACGCGCCUAUCUGCUGAAGGAUAUAAUCCCGAAA,apparent Kd,MS2 coat protein [2]; [12],11.1 nM
same,apparent Kd,MS2 coat protein [2]; [7],10.1 nM
GCGCGGCGUGAAGGAUAUGGUUCAGUACAUGAGGAUCACCCAUGUCAGACAGCAUCGGGGCCGUCCCAGAAGGUCACACGUUUU,apparent Kd,MS2 coat protein [2]; [10],9.14 nM
same,apparent Kd,MS2 coat protein [2]; [11],7.36 nM
GUUAGUUGUGAGGAUAUUCAGAGAUCUCGAUCAGAAGAAGGCACUACAUGAGGAUCACCCAUGUAGAUUCUUAU,apparent Kd,MS2 coat protein [2]; [12],5.25 nM
same,apparent Kd,MS2 coat protein [2]; [7],8.88 nM
UAGAUAUGAGGAUAUACAUGAGGAUCACCCAUGUGGUUAUCAAACGACAUGACAUUUAGUAGAAGGCAAACAUC,apparent Kd,MS2 coat protein [2]; [12],23.5 nM
same,apparent Kd,MS2 coat protein [2]; [7],21 nM
AAGUUGAGCACAAAGGAUAUUUGUAAACAAACAUGAGGAUCACCCAUGUGAACAAUAGUACAUACAAAGAAGGUUGAGAUACAUGU,apparent Kd,MS2 coat protein [2]; [10],54.2 nM
same,apparent Kd,MS2 coat protein [2]; [11],25.9 nM
UCACGGUCAGGAUAUCCUACCUUAGGGCAACCAUGGUAAACGGAGAAGGGACAUGAGGAUCACCCAUGUACAGC,apparent Kd,MS2 coat protein [2]; [12],12.9 nM
same,apparent Kd,MS2 coat protein [2]; [7],26.8 nM
UAUCGCGCGGCGGCCGCCACUAAUGGCAGAUCUGUCGACUAACAUGAGGAUCACCCAUGUCUAACUAGGACCGGGCCCAAGUUGU,apparent Kd,MS2 coat protein [2]; [8],47.5 nM
same,apparent Kd,MS2 coat protein [2]; [9],40.2 nM
GUUGAGGUGGUAGGAUAUAGUUUACACAUGAGGAUCACCCAUGUAUUCUAGACUUCAAGCCUCACCUAGAAGGACCCGUGCAAA,apparent Kd,MS2 coat protein [2]; [12],4.91 nM
same,apparent Kd,MS2 coat protein [2]; [7],4.75 nM
UGAACCGGAAAGAAGGCCUUGCUUUAACGUACAGGAGGAUAUUUCCUAUUUGUGAGCCUUGACAUGAGGAUCACCCAUGUAUCG,apparent Kd,MS2 coat protein [2]; [12],479 nM
same,apparent Kd,MS2 coat protein [2]; [7],116 nM
